Assay results as given in ChEMBL document CHEMBL1155945, “Discovery of 2-chloro-N-(4-methoxyphenyl)-N-methylquinazolin-4-amine (EP128265, MPI-0441138) as a potent inducer of apoptosis with high in vivo activity” (J Med Chem, 2008).
Active and inactive are the calls of the source. The rule behind the calls is not given here.

Key:
HCT-116 [1] = assay: Induction of apoptosis in human HCT116 cells assessed as caspase 3 activation after 24 hrs; type: functional, cell-based; details: HCT-116, 24 h
How it was run: (§1)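 A live-cell, high-throughput caspase-3 activator assay was used, with fluorescent caspase-3 substrates in intact cells. EC50 values for caspase activation are the mean ± SEM of three or more experiments.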

T47D [2] = assay: Induction of apoptosis in human T47D cells assessed as caspase 3 activation after 24 hrs; type: functional, cell-based; how it was run: as §1
T47D [3] = assay: Growth inhibition of human T47D cells after 48 hrs by CellTiter-Glo assay; type: functional
How it was run: (§2)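 Cells were exposed continuously to the compound for 48 h at 37 °C. CellTiter-Glo reagent was then added and the samples mixed by agitation. After 10-15 min at room temperature, luminescence was read. GI50 was taken as 50% inhibition of cell proliferation. Values are the mean ± SEM of three experiments.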

HCT-116 [4] = assay: Growth inhibition of human HCT116 cells after 48 hrs by CellTiter-Glo assay; type: functional; details: HCT-116, 48 h; how it was run: as §2
Mus musculus [5] = assay: AUC in C57BL/6 mouse brain at 2.5 mg/kg, iv; type: ADME, organism-based; design: dose 2.5 mg/kg, route intravenous; details: in vivo
MX1 [6] = assay: Antitumor activity in human MX1 cells xenografted crl:Nu/Nu-nuBR mouse assessed as tumor growth inhibition at 10 mg/kg, iv administered once weekly for 2 weeks; type: functional; details: MX1, 336 h
Mus musculus [7] = assay: Toxicity in human MX1 cells xenografted crl:Nu/Nu-nuBR mouse assessed as decrease in body weight at 10 mg/kg, iv administered once weekly for 2 weeks; type: organism-based; design: dose 10 mg/kg, route intravenous; scale not given: the % may be the effect or the level left; details: in vivo, 336 h
[8] = Therapeutic index, ratio of MTD for human MX1 cells xenografted crl:Nu/Nu-nuBR mouse to tumor growth inhibition in human MX1 cells xenografted crl:Nu/Nu-nuBR mouse; details: in vivo
MX1 [9] = assay: Antitumor activity in human MX1 cells xenografted crl:Nu/Nu-nuBR mouse assessed as tumor growth inhibition at 2.5 mg/kg, iv administered once a day for 5 days for 2 weeks; type: functional
[10] = Inhibition of tubulin polymerization
[11] = Toxicity in human MX1 cells xenografted crl:Nu/Nu-nuBR mouse; type: organism-based; details: in vivo
How it was run: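 MX-1 human breast tumour xenograft in mice; dosed intravenously once weekly at several dose levels […]. Tolerability was judged by maximum body weight decrease, alongside tumour growth measurement.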

P388 [12] = assay: Cytotoxicity against mouse P388 cells; type: functional, cell-based
How it was run: (§3)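 Cytotoxicity IC50 was measured in parental P388 cells and in the P388/ADR line, which overexpresses the ABC transporter Pgp-1 (MDR-1). Values are the mean ± SEM of three experiments.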

PC-3 = assay: Antitumor activity in human PC3 cells xenografted crl:Nu/Nu-nuBR mouse assessed as tumor growth inhibition at 10 mg/kg, iv administered once weekly for 2 weeks; type: functional, organism-based; design: dose 10 mg/kg
P388 [13] = assay: Cytotoxicity against adriamycin-resistant mouse P388 cells expressing p-glycoprotein; type: functional, cell-based; how it was run: as §3
[14] = Displacement of fluorescent labeled colchicine from tubulin at 50 uM
Mus musculus [15] = assay: AUC in C57BL/6 mouse plasma at 2.5 mg/kg, iv; type: ADME, organism-based; design: dose 2.5 mg/kg, route intravenous; details: in vivo

Row | SMILES | EC50 (HCT-116 [1]) [µM] | EC50 (T47D [2]) [µM] | further results
1 | COc1ccc(Nc2nc(Cl)nc3cc(OC)c(OC)cc23)cc1 | > 10 | > 10 | –
2 | COc1ccc(N(C)c2nc(NC/C=C(\C)CCC=C(C)C)nc3ccccc23)cc1 | – | – | GI50 (T47D [3]): 0.85 µM; GI50 (HCT-116 [4]): 0.35 µM
3 | COc1ccc(N(C)c2nc(Cl)nc3ccccc23)cc1OC | 0.015 | 0.009 | –
4 | CCN(c1ccc(OC)cc1)c1nc(Cl)nc2ccccc12 | 0.049 | 0.039 | –
5 | COc1ccc(Oc2ncnc3ccccc23)cc1 | > 10 | > 10 | –
6 | COc1cccc(N(C)c2nc(Cl)nc3ccccc23)c1 | 0.031 | 0.025 | –
7 | COc1ccc(N(C)c2nc(Cl)nc3ccccc23)cc1 | – | – | GI50 (T47D [3]): 0.001 µM; AUC (Mus musculus [5]): 20563 ng/mL; inhibition in vivo at 10 mg/kg (MX1 [6]): > 95%; GI50 (HCT-116 [4]): 0.002 µM; Activity (Mus musculus [7]): < 10%; selectivity ratio [8]: 2.5; inhibition in vivo at 2.5 mg/kg (MX1 [9]): 90%; IC50 [10]: < 0.4 µM; MTD [11]: 25 mg/kg; IC50 (P388 [12]): 0.0021 µM; Activity (PC-3): Active; IC50 (P388 [13]): 0.0022 µM; Activity [14]: Active; AUC (Mus musculus [15]): 669 ng/mL
8 | COc1ccc(N(C)c2nc(Cl)nc3cc(Cl)ccc23)cc1 | 0.35 | 0.3 | –
9 | CN(c1ccc(O)cc1)c1nc(Cl)nc2ccccc12 | 0.12 | 0.085 | –
10 | CN(c1ccc(OC(F)(F)F)cc1)c1nc(Cl)nc2ccccc12 | 0.059 | 0.049 | –
11 | CCOc1ccc(N(C)c2nc(Cl)nc3ccccc23)cc1 | 0.005 | 0.005 | –
12 | CN(c1ccc2c(c1)OCO2)c1nc(Cl)nc2ccccc12 | 0.065 | 0.031 | –
13 | COc1ccccc1N(C)c1nc(Cl)nc2ccccc12 | > 10 | 4.44 | –
14 | CN(c1ccc(Oc2ccccc2)cc1)c1nc(Cl)nc2ccccc12 | > 10 | > 10 | –
15 | COc1ccc(N(C)c2ncnc3ccccc23)cc1 | 0.008 | 0.006 | –
16 | CN(c1ccccc1)c1nc(Cl)nc2ccccc12 | 0.3 | 0.21 | –
17 | CC[C@]1(O)C[C@@H]2CN(CCc3c([nH]c4ccccc34)[C@@](C(=O)OC)(c3cc4c(cc3OC)N(C)[C@H]3[C@@](O)(C(=O)OC)[C@H](OC(C)=O)[C@]5(CC)C=CCN6CC[C@]43[C@@H]65)C2)C1 [VINBLASTINE] | – | – | IC50 (P388 [12]): 0.0006 µM; IC50 (P388 [13]): 0.027 µM
18 | COc1ccc(CN(C)c2nc(Cl)nc3ccccc23)cc1 | 0.12 | 0.068 | –
19 | COc1ccc(N(C)c2nc(Cl)nc3ccccc23)cn1 | 0.029 | 0.017 | GI50 (T47D [3]): 0.037 µM; GI50 (HCT-116 [4]): 0.04 µM
20 | COc1ccc(N(C)c2nc(Cl)nc3ccc(Cl)cc23)cc1 | 0.013 | 0.01 | –
21 | Cc1ccc(N(C)c2nc(Cl)nc3ccccc23)cc1 | 0.021 | 0.015 | –
22 | COc1ccc(N(C)c2nc(Cl)nc3cc(OC)c(OC)cc23)cc1 | 0.97 | 0.59 | –
23 | CC(=O)O[C@@]12CO[C@@H]1C[C@H](O)[C@@]1(C)C(=O)[C@H](O)C3=C(C)[C@@H](OC(=O)[C@H](O)[C@@H](NC(=O)OC(C)(C)C)c4ccccc4)C[C@@](O)([C@@H](OC(=O)c4ccccc4)[C@H]21)C3(C)C [DOCETAXEL] | – | – | IC50 (P388 [12]): 0.002 µM; IC50 (P388 [13]): 0.277 µM
24 | COc1cc2c(c(OC)c1OC)-c1ccc(OC)c(=O)cc1[C@@H](NC(C)=O)CC2 [COLCHICINE] | – | – | IC50 [10]: 0.5 µM
25 | COc1cccc(N(C)c2nc(Cl)nc3ccccc23)c1OC | 1.11 | 0.68 | –
26 | COc1ccc(Nc2nc(Cl)nc3ccccc23)cc1 | > 10 | > 10 | –
27 | CN(c1ccc(Cl)cc1)c1nc(Cl)nc2ccccc12 | 0.072 | 0.068 | –
28 | CN(c1ccc([N+](=O)[O-])cc1)c1nc(Cl)nc2ccccc12 | 1.4 | 0.77 | –
